The source of these data is ChEMBL document CHEMBL1150273, “Aza-peptidyl Michael acceptors. A new class of potent and selective inhibitors of asparaginyl endopeptidases (legumains) from evolutionarily diverse pathogens” (J Med Chem, 2008).

The target of series [1] is T1, Clostripain (Clostridium histolyticum) (UniProt P09870).
T1 sequence (whole entry): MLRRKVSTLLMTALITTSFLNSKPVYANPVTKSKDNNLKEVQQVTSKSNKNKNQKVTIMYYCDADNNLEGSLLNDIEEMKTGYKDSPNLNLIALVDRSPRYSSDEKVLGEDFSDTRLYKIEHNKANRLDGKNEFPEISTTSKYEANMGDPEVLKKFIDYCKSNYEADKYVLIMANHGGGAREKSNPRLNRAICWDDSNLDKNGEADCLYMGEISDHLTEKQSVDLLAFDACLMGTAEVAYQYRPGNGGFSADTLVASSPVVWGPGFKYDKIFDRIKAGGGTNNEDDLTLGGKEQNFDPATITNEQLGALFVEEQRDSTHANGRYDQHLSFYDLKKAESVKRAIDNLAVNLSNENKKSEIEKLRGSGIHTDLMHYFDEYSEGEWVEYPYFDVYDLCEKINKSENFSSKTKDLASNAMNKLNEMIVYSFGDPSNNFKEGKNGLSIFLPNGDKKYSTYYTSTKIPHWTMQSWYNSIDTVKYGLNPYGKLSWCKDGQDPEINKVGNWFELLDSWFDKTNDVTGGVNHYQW
In words: Inhibition of sClostridium histolyticum clostripain assessed as ratio of pseudo-first-order inhibition rate constant to inhibitor concentration. The settings on record: Hathewaya histolytica. The method in brief: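 Clostripain activated in 8 mM DTT, then incubated with inhibitor (DMSO) in 20 mM Tris-HCl, 10 mM CaCl2, 0.005% Brij 35, 2 mM DTT, pH 7.6; aliquots taken at intervals into buffer with Cbz-Phe-Arg-AMC; fluorescence at 465 nm; pseudo-first-order kinetics.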

Series [2] addresses Lys-gingipain HG66 (Porphyromonas gingivalis) (UniProt P72197). In words: Inhibition of Porphyromonas gingivalis gingipain K assessed as ratio of pseudo-first-order inhibition rate constant to inhibitor concentration. The method in brief: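 Gingipain K diluted to 4.61 nM in 0.2 M Tris-HCl, 0.1 M NaCl, 5 mM CaCl2, 2 mM DTT, pH 8.0 and incubated with inhibitor (DMSO) at room temperature; aliquots taken at intervals into buffer with Suc-Ala-Phe-Lys-AMC; fluorescence at 465 nm; pseudo-first-order kinetics.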

The target in series [3] is T2, Caspase-6 (Homo sapiens) (UniProt P55212).
T2 sequence (whole entry): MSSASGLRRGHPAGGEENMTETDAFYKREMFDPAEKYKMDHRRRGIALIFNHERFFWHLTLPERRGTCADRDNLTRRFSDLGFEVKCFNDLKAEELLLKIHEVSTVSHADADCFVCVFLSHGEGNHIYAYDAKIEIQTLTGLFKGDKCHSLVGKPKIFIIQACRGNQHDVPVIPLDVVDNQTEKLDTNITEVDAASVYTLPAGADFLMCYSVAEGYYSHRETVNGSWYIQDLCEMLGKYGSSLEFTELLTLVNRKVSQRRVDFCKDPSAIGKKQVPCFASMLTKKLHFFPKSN
In words: Inhibition of caspase 6 assessed as ratio of pseudo-first-order inhibition rate constant to inhibitor concentration. The method in brief: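 Caspase-6 at 5 nM final, assayed in the same Pipes/NaCl/CHAPS/sucrose/DTT buffer, pH 7.2, 37 °C with Ac-Asp-Glu-Val-Asp-AMC by the progress curve method; inhibitor stocks 5 × 10^-3 to 2.42 × 10^-6 M in DMSO; rates corrected for substrate using KM 236.35 µM.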

The nature of series [4]: Stability assessed as half life in citrate phosphate buffer at pH 6.8 in presence of dithiothreitol. The series is classed as physicochemical. The settings on record: citrate phosphate buffer with dithiothreitol.
Series [5] is described as follows: Inhibition of Schistosoma mansoni AE expressed in Pichia pastoris after 20 mins. The gist of the method: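 Recombinant AE zymogens expressed in Pichia pastoris; SmAE and TvAE1 autoactivated in 0.5 M sodium acetate, 4 mM DTT, pH 4.5, 37 °C, 3 h to overnight; IrAE used without activation. Buffer 0.1 M citrate phosphate, 4 mM DTT, pH 6.8 (SmAE, TvAE1) or pH 5.5 (IrAE). Inhibitor 2.0–0.0002 µM final, 20 min preincubation at room temperature; 10 µM final Cbz-Ala-Ala-Asn-AMC, 20 min; IC50 from RFU/min vs concentration.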

Series [6] deals with T3, Papain (Carica papaya) (UniProt P00784).
T3 sequence (whole entry): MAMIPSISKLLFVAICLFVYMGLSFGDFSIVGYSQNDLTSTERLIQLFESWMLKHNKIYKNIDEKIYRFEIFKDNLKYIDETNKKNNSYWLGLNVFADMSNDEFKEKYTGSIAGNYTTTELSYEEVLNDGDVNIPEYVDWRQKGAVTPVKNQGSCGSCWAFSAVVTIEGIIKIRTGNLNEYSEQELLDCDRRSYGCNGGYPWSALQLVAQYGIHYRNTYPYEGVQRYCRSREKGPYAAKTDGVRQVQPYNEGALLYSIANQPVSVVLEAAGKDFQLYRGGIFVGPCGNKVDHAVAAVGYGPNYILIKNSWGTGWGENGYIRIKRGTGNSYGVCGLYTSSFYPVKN
In words: Inhibition of papain assessed as ratio of pseudo-first-order inhibition rate constant to inhibitor concentration. The gist of the method: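 Papain, about 0.29 mg/mL, incubated with inhibitor in 50 mM Hepes, 2.5 mM DTT, 2.5 mM EDTA, pH 7.5; aliquots taken over time into 53.7 µM Cbz-Phe-Arg-pNA; p-nitroanilide release read at 405 nm at room temperature; pseudo-first-order inactivation kinetics.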

For series [7], the target named is Cathepsin B (Homo sapiens) (UniProt P07858). Put plainly: Inhibition of cathepsin B assessed as ratio of pseudo-first-order inhibition rate constant to inhibitor concentration.
In series [8] the target is Caspase-8 (Homo sapiens) (UniProt Q14790). In words: Inhibition of caspase 8 assessed as ratio of pseudo-first-order inhibition rate constant to inhibitor concentration. The gist of the method: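 Caspase-8 at 50 nM final, assayed in the same Pipes/NaCl/CHAPS/sucrose/DTT buffer, pH 7.2, 37 °C with Ac-Asp-Glu-Val-Asp-AMC by the progress curve method; inhibitor stocks 5 × 10^-3 to 2.42 × 10^-6 M in DMSO; rates corrected for substrate using KM 6.79 µM.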

The source made the active and inactive calls. The rule behind the calls is not given here. Bounds are passed on as bounds.

In the case of `CCOC(=O)/C=C/C(=O)N(CC(N)=O)NC(=O)[C@H](C)NC(=O)[C@H](C)NC(=O)OCc1ccccc1`, the outcome in series [1], in series [3], in series [6] and in series [8] was inactive. In addition, the Ratio in series [2] is 6 M⁻¹ s⁻¹; in series [7], < 1 M⁻¹ s⁻¹. Further, the half-life in series [4] amounted to 3.7 min. Besides, inhibition in series [5] was half-maximal at 31 nM (IC50).

`C[C@H](NC(=O)OCc1ccccc1)C(=O)N[C@@H](C)C(=O)NN(CC(N)=O)C(=O)/C=C/C(=O)N(C)Cc1cccc2ccccc12`: the outcome in series [1], in series [3], in series [6], in series [7] and in series [8] was inactive. Besides, in series [2], the Ratio worked out at 6 M⁻¹ s⁻¹. For the same molecule, in series [5], the IC50 stood at 35 nM.

In the case of `C[C@H](NC(=O)OCc1ccccc1)C(=O)N[C@@H](C)C(=O)NN(CC(N)=O)C(=O)/C=C/C(=O)N(Cc1ccccc1)Cc1ccccc1`, the outcome in series [1], in series [3], in series [7] and in series [8] was inactive. In addition, the Ratio was determined as 2 M⁻¹ s⁻¹ in series [2] and 1 M⁻¹ s⁻¹ in series [6]. In addition, in series [4], the half-life is 17 min. The same molecule had an IC50 in series [5] of 45 nM.

For `C[C@H](NC(=O)OCc1ccccc1)C(=O)N[C@@H](C)C(=O)NN(CC(N)=O)C(=O)/C=C/C(=O)N(C)Cc1ccccc1`, the outcome in series [1], in series [3], in series [6], in series [7] and in series [8] was inactive. Further, the Ratio in series [2] worked out at 1 M⁻¹ s⁻¹. Also, the half-life in series [4] came out at 20 min.
